What was measured:
[1] = target: GABA-A receptor alpha-1/beta-3 (Homo sapiens) (UniProt P14867+P28472); test: Modulation of GABA Aalpha1beta3 receptor expressed in Xenopus laevis oocytes assessed as potentiation of GABA-induced chloride current at holding potential -70 mV by two-microelectrode voltage clamp technique relative to GABA; format: cell-based; details: Oocyte
How it was run: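 α1β3 receptors were expressed in defolliculated stage V–VI Xenopus oocytes and kept at 18 °C in ND96, pH 7.4. Potentiation was computed as (I(GABA+compound)/IGABA)−1, and EC50 and Hill coefficient came from nonlinear fits. Matched DMSO was ≤0.3%.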

[2] = target: T1, Gamma-aminobutyric acid receptor subunit alpha-5/beta-2 (Homo sapiens, UniProt P31644+P47870); test: Modulation of GABA Aalpha5beta2 receptor expressed in Xenopus laevis oocytes assessed as potentiation of GABA-induced chloride current at holding potential -70 mV by two-microelectrode voltage clamp technique; format: cell-based, Oocyte
T1 sequence (P47870 whole entry): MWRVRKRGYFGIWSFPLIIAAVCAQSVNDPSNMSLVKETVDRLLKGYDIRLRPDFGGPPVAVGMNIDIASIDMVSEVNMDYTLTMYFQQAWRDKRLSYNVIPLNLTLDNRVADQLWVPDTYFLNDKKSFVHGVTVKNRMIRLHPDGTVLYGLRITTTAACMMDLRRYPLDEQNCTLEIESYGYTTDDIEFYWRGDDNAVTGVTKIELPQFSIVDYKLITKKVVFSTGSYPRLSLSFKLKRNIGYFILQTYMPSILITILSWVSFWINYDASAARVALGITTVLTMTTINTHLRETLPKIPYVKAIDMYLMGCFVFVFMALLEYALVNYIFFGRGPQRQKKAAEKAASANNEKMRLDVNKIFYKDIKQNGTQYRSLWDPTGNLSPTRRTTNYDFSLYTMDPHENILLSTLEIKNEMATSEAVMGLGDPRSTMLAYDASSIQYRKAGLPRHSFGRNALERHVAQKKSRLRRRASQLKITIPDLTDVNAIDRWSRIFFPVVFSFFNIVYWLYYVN
T1 sequence (P31644 whole entry): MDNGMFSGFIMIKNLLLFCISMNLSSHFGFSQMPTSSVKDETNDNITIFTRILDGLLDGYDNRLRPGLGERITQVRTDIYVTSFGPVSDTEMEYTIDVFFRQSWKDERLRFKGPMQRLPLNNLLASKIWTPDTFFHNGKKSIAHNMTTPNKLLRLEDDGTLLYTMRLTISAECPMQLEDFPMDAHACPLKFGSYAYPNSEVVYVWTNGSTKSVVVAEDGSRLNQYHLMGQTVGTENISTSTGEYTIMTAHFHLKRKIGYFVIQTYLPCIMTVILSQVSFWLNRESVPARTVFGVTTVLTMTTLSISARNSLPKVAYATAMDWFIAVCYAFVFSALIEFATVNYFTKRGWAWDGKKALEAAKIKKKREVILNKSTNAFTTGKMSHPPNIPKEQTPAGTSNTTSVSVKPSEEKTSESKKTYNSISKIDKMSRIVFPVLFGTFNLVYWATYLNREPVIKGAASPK
How it was run: (§1)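 Stage V–VI Xenopus oocytes, defolliculated with 2 mg/mL collagenase, injected with α(1, 2, 3 or 5) and β2 cRNAs mixed 1:1, then kept at 18 °C in ND96 (pH 7.4). Enhancement = I(GABA+compound)/IGABA − 1. Curves were Hill-fitted for EC50. Bath DMSO was at most 0.3%, matched in controls.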

Oocyte [3] = test: Modulation of GABA alpha1beta2gamma2s receptor expressed in Xenopus laevis oocytes assessed as potentiation of GABA-induced chloride current at holding potential -70 mV by two-microelectrode voltage clamp technique relative to GABA; format: cell-based
How it was run: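 Oocytes were injected with α1, β2 and γ2s cRNAs mixed 1:1:10 and stored at 18 °C in ND96 (pH 7.4). GABA was applied at a concentration giving 3–7% of maximal current, determined for each oocyte. Enhancement was taken as (I(GABA+compound)/IGABA) − 1. Concentration–response data were fitted to a Hill equation. Control solutions carried equal DMSO, at most 0.3%.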

[4] = target: GABA-A receptor; GABA-A site (alpha1/beta2 interface) (Homo sapiens) (UniProt P14867+P47870); test: Modulation of GABA Aalpha1beta2 receptor expressed in Xenopus laevis oocytes assessed as potentiation of GABA-induced chloride current at holding potential -70 mV by two-microelectrode voltage clamp technique relative to GABA; format: cell-based; details: Oocyte
How it was run: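 Oocytes were injected with α1, α2, α3 or α5 plus β2 cRNA at a 1:1 ratio and stored at 18 °C in ND96, pH 7.4. Enhancement was (I(GABA+compound)/IGABA)−1, and concentration-response data were Hill-fitted for EC50 and nH. Matched DMSO was ≤0.3%.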

Oocyte [5] = test: Modulation of GABA alpha1beta2gamma2s receptor expressed in Xenopus laevis oocytes assessed as potentiation of GABA-induced chloride current at holding potential -70 mV at 10 uM by two-microelectrode voltage clamp technique in presence of 1 uM of flumazenil relative to GABA; format: cell-based
[6] = target: Gamma-aminobutyric acid receptor subunit alpha-1/ beta-1 (Homo sapiens) (UniProt P14867+P18505); test: Modulation of GABA Aalpha1beta1 receptor expressed in Xenopus laevis oocytes assessed as potentiation of GABA-induced chloride current at holding potential -70 mV by two-microelectrode voltage clamp technique relative to GABA; format: cell-based; details: Oocyte
How it was run: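 Stage V–VI female Xenopus oocytes were defolliculated with collagenase and injected with α1 and β1 cRNA at a 3:1 ratio. Oocytes were held at 18 °C in ND96, pH 7.4. Enhancement was (I(GABA+compound)/IGABA)−1, and EC50 and nH came from Hill fits. DMSO was ≤0.3% and matched in controls.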

[7] = target: T2, Gamma-aminobutyric acid receptor subunit alpha-2/beta-2 (Homo sapiens, UniProt P47869+P47870); test: Modulation of GABA Aalpha2beta2 receptor expressed in Xenopus laevis oocytes assessed as potentiation of GABA-induced chloride current at holding potential -70 mV by two-microelectrode voltage clamp technique; format: cell-based, Oocyte; how it was run: as §1
T2 sequence (P47870 whole entry): T1 sequence (P47870 whole entry)
T2 sequence (P47869 whole entry): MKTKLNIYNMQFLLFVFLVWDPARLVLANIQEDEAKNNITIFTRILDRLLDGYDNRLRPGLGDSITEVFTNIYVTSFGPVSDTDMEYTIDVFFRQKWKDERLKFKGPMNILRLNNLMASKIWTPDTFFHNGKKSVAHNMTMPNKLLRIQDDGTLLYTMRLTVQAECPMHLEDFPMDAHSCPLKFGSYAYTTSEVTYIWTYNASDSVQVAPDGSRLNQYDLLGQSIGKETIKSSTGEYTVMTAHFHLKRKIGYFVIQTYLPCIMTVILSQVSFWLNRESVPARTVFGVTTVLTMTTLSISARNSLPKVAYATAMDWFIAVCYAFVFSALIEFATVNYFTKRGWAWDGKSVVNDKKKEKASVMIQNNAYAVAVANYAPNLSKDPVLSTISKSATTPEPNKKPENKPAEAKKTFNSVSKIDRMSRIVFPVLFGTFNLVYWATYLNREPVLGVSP

C=CCc1ccc(O)c(-c2ccc(O)c(CC=C)c2)c1 [HONOKIOL]
Smax [1]: 878% | EC50 [2]: 23.4 µM | Smax (Oocyte [3]): 1320% | Smax [4]: 1030% | Activity (Oocyte [5]): 116% | Smax [6]: 260% | EC50 [7]: 46.4 µM

— ChEMBL document CHEMBL1811845, “Modulation of GABAA-receptors by honokiol and derivatives: subtype selectivity and structure-activity relationship” (J Med Chem, 2011)
